The array DNA melting data of Ke et al. (doi:10.1101/2024.01.08.574731)

Legend:
[1] = folding enthalpy; higher = less favourable; fluorescence melt of hairpins on a sequencing array, two-state fit; details: sodium 0.088 M
How it was run: (§1)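 Folding enthalpy and melting temperature come from bootstrapped two-state fits to Cy3 fluorescence of library hairpins carrying annealed Cy3 and quencher oligos on a sequenced MiSeq flow cell. Imaging was done in 50 mM Na-HEPES pH 8.0, 25 mM NaCl, stepping by 2.5 °C up to 60 °C, and signals were normalised to pre-quench Cy3 and to control constructs. Results of four replicates were combined by inverse variance, and fitted temperatures were raised by 9.35 °C to match UV melts.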

[2] = melting temperature; fluorescence melt of hairpins on a sequencing array, two-state fit, raised by 9.35 °C to match UV melts; details: sodium 0.088 M
How it was run: as §1

Sequence | folding enthalpy [1] | Tm [2]
GTCCTAGGAAACTAGGGC (.(((((....))))).) | -32.9 kcal/mol | 49.4 °C
GTCCTCCCGAAAGGGGAC (((..(((....)))))) | -14.3 kcal/mol | 44.8 °C
GTCCTCCGAAAGGAAGAC (((.(((....))).))) | -27.5 kcal/mol | 43.9 °C
GTCCTCGAAAGAGAGAC ((((((....))).))) | -20.2 kcal/mol | 46.6 °C
GTCCTCGAAAGAGCAGAC ((((((....)))..))) | -19.8 kcal/mol | 30.1 °C
GTCCTCGAAAGAGCCGAC ((((((....)))..))) | -12.4 kcal/mol | 26.7 °C
GTCCTCGAAAGAGGGAC ((((((....))).))) | -15.7 kcal/mol | 53.9 °C
GTCCTCGCGAAAGCGGAC (((..(((....)))))) | -12.7 kcal/mol | 43.7 °C
GTCCTGCGAAAGCAGAC (((.(((....)))))) | -12.1 kcal/mol | 47.4 °C
GTCCTGGCGAAAGCCGAC (((..(((....)))))) | -9.43 kcal/mol | 32.9 °C
GTCCTGGGAAACTAGGGC (.(((.(....).))).) | -28.8 kcal/mol | 40 °C
GTCCTTCGAAAGAAAGAC (((.(((....))).))) | -19.1 kcal/mol | 34.4 °C
GTCCTTCGAAAGAATGAC (((.(((....))).))) | -30.3 kcal/mol | 39.2 °C
GTCCTTGGAAACAAGAAC ((.((((....)))).)) | -14.2 kcal/mol | 30.5 °C
GTCGAAGGAAACCTCGAC (((((.(....).))))) | -31.8 kcal/mol | 48 °C
GTCGAATCGAAAGATGAC (((..(((....)))))) | -19.9 kcal/mol | 32.6 °C
GTCGACCCGAAAGGGGAC (((..(((....)))))) | -13.4 kcal/mol | 40 °C
GTCGACCGAAAGGTAGAC (((.(((....))).))) | -36.4 kcal/mol | 59.8 °C
GTCGACCGAAAGGTGAC (((.(((....)))))) | -22.4 kcal/mol | 51.8 °C
GTCGACGAAAGTCACGAC ((((((....)))..))) | -18.6 kcal/mol | 45.4 °C
GTCGACGAAAGTCCAGAC ((((((....)))..))) | -16.1 kcal/mol | 38.9 °C
GTCGACGAAAGTCCGAC ((((((....))).))) | -21.3 kcal/mol | 51.7 °C
GTCGACGAAAGTCTAGAC ((((((....)))..))) | -24 kcal/mol | 42.3 °C

Sequence | folding enthalpy [1] | Tm [2]
GTCGACGGAAACGCCGAC ((((.((....)).)))) | -44.7 kcal/mol | 55.3 °C
GTCGAGACGAAAGTCGAC (((..(((....)))))) | -20.9 kcal/mol | 51.4 °C
GTCGAGCCGAAAGGCGAC (((..(((....)))))) | -8.79 kcal/mol | 50.3 °C
GTCGAGCGAAAGCTAGAC (((.(((....))).))) | -33.5 kcal/mol | 60.5 °C
GTCGAGGGAAACCTCAAC ((.((((....)))).)) | -18.1 kcal/mol | 36.5 °C
GTCGATACGAAAGTAGAC (((..(((....)))))) | -20.3 kcal/mol | 35.8 °C
GTCGATGGAAACACCGAC ((((.((....)).)))) | -38 kcal/mol | 47.2 °C
GTCGCACGAAAGTGGAC (((.(((....)))))) | -18.8 kcal/mol | 49.9 °C
GTCGCAGGAAACCACGAC ((((..(....)..)))) | -28 kcal/mol | 35.4 °C
GTCGCAGGAAACCGCAAC ((.((.(....).)).)) | -12.8 kcal/mol | 25.8 °C
GTCGCATCGAAAGATGAC (((..(((....)))))) | -13.4 kcal/mol | 28.9 °C
GTCGCCGCGAAAGCGGAC (((..(((....)))))) | -6.08 kcal/mol | 32.8 °C
GTCGCGCGAAAGCGAGAC (((.(((....))).))) | -25.4 kcal/mol | 68.2 °C
GTCGCGGGAAACCGCAAC ((.((((....)))).)) | -13.3 kcal/mol | 44.1 °C
GTCGCGGGAAACCGTGAC (((.(((....))).))) | -35.2 kcal/mol | 59.8 °C
GTCGCGGGAAACTGCGAC (((((.(....).))))) | -41.2 kcal/mol | 65.3 °C
GTCGCGGGAAACTGCGGC (.(((.(....).))).) | -27.1 kcal/mol | 54.7 °C
GTCGCTCCGAAAGGAGAC (((..(((....)))))) | -10.5 kcal/mol | 34.9 °C
GTCGCTCGAAAGAGGAC (((.(((....)))))) | -18.1 kcal/mol | 45.4 °C
GTCGCTCGAAAGAGTGAC (((.(((....))).))) | -43.3 kcal/mol | 62.6 °C
GTCGCTGCGAAAGCAGAC (((..(((....)))))) | -10 kcal/mol | 38.5 °C
GTCGCTGGAAACAGTGGC (.(.(((....))).).) | -27.8 kcal/mol | 45.4 °C
GTCGGACGAAAGTCGGAC (((.(((....))).))) | -32.3 kcal/mol | 58.5 °C

Sequence | folding enthalpy [1] | Tm [2]
GTCGGACGAAAGTCTGAC (((.(((....))).))) | -40.9 kcal/mol | 61.5 °C
GTCGGAGGAAACCCCGAC (((((.(....).))))) | -33.3 kcal/mol | 53.8 °C
GTCGGCACGAAAGTGGAC (((..(((....)))))) | -12.3 kcal/mol | 34.7 °C
GTCGGCGAAAGCCACGAC ((((((....)))..))) | -14.4 kcal/mol | 56 °C
GTCGGCGAAAGCCCCGAC ((((((....)))..))) | -15.6 kcal/mol | 41.8 °C
GTCGGCGAAAGCCGGAC ((((((....))).))) | -12.4 kcal/mol | 61.1 °C
GTCGGCGAAAGCCGTGAC ((((((....)))..))) | -8.14 kcal/mol | 41.1 °C
GTCGGTCCGAAAGGAGAC (((..(((....)))))) | -15 kcal/mol | 36 °C
GTCGGTGGAAACACCAAC ((.((((....)))).)) | -18.1 kcal/mol | 39.4 °C
GTCGGTGGAAACACTGGC (.(.(((....))).).) | -27.8 kcal/mol | 42.8 °C
GTCGGTGGAAACGCCGAC (((((.(....).))))) | -50 kcal/mol | 63.2 °C
GTCGTACCGAAAGGTGAC (((..(((....)))))) | -18.6 kcal/mol | 42.8 °C
GTCGTACGAAAGTAGAC (((.(((....)))))) | -32.4 kcal/mol | 52 °C
GTCGTAGCGAAAGCTGAC (((..(((....)))))) | -19.6 kcal/mol | 46.3 °C
GTCGTAGGAAACTACAAC ((.((((....)))).)) | -21 kcal/mol | 30 °C
GTCGTCGAAAGACATGAC ((((((....)))..))) | -17.4 kcal/mol | 38.5 °C
GTCGTCGAAAGACCCGAC ((((((....)))..))) | -14.5 kcal/mol | 31.3 °C
GTCGTCGAAAGACGCGAC ((((((....)))..))) | -12.5 kcal/mol | 55.7 °C
GTCGTCGAAAGACGGAC ((((((....))).))) | -13.6 kcal/mol | 56.2 °C
GTCGTCGGAAACGATGAC (((.(((....))).))) | -44.4 kcal/mol | 55.5 °C
GTCGTCGGAAACGGTGAC (((..((....))..))) | -24 kcal/mol | 42.4 °C
GTCGTGGGAAACTACGGC (.(((.(....).))).) | -25.6 kcal/mol | 44.7 °C
GTCGTGTCGAAAGACGAC (((..(((....)))))) | -19.9 kcal/mol | 48.9 °C

Sequence | folding enthalpy [1] | Tm [2]
GTCGTTGGAAACAATGGC (.(.(((....))).).) | -24.8 kcal/mol | 35 °C
GTCTAAGGAAACTCAGAC ((((.((....)).)))) | -11.5 kcal/mol | 26.6 °C
GTCTACGAAAGTACTGAC ((((((....)))..))) | -10.8 kcal/mol | 28.9 °C
GTCTACGAAAGTAGAC ((((((....)))))) | -36.8 kcal/mol | 66.8 °C
GTCTAGTCGAAAGACGAC (((..(((....)))))) | -14.3 kcal/mol | 39.4 °C
GTCTATCGAAAGATCGAC (((.(((....))).))) | -40.4 kcal/mol | 41.4 °C
GTCTATCGAAAGATGAC (((.(((....)))))) | -27.1 kcal/mol | 42 °C
GTCTATGGAAACACAGAC ((((.((....)).)))) | -21 kcal/mol | 31.6 °C
GTCTCAACGAAAGTTGAC (((..(((....)))))) | -10.7 kcal/mol | 30.5 °C
GTCTCAGAAATGAGAC ((((((....)))))) | -41.8 kcal/mol | 53.8 °C
GTCTCAGGAAACCGAGAC (((((.(....).))))) | -30.8 kcal/mol | 45.7 °C
GTCTCCCGAAAGGGGGAC (((.(((....))).))) | -32.4 kcal/mol | 65.9 °C
GTCTCCGAAAGGAGTGAC ((((((....)))..))) | -11.2 kcal/mol | 36 °C
GTCTCCGAAAGGATTGAC ((((((....)))..))) | -20 kcal/mol | 35.5 °C
GTCTCGGCGAAAGCCGAC (((..(((....)))))) | -4.96 kcal/mol | 35.6 °C
GTCTCGGGAAACCAAGAC ((((.((....)).)))) | -26.5 kcal/mol | 37.2 °C
GTCTCGTCGAAAGACGAC (((..(((....)))))) | -7.57 kcal/mol | 37 °C
GTCTCTCGAAAGAGTGAC (((.(((....))).))) | -32.6 kcal/mol | 49.7 °C
GTCTCTGGAAACAGAGGC (.(((((....))))).) | -26.2 kcal/mol | 49.5 °C
GTCTGAGAAATCAGAC ((((((....)))))) | -37.5 kcal/mol | 52.4 °C
GTCTGAGGAAACTCAAAC ((.((((....)))).)) | -11.3 kcal/mol | 24.5 °C
GTCTGAGGAAACTCAGAC (((((((....))))))) | -45.5 kcal/mol | 63.8 °C
